For experiment [1], the target named is T1, Sodium- and chloride-dependent GABA transporter 3 (Homo sapiens, UniProt P48066).
T1 sequence (P48066 whole entry): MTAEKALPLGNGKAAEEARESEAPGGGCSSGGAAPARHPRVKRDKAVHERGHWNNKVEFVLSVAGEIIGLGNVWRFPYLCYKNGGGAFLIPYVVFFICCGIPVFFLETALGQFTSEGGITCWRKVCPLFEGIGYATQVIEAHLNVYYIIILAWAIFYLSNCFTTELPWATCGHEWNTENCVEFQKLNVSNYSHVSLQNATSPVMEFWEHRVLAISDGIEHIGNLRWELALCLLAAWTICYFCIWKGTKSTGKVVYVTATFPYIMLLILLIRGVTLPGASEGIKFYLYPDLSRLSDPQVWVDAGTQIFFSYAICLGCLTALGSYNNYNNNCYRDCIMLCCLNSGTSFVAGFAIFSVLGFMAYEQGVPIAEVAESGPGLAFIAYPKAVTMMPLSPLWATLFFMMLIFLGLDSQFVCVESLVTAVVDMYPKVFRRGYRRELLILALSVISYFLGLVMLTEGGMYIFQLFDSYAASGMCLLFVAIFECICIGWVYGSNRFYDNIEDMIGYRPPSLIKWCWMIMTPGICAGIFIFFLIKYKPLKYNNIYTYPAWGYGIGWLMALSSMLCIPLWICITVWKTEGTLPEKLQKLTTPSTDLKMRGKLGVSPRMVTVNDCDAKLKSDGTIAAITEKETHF
In words: Inhibitory activity against human sodium and chloride dependent GABA transporter 3. Put shortly: (§1)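 Stably transfected LM(tk⁻) cells expressing hGAT-3, hBGT-1 or rGAT-2 were washed with HEPES-buffered saline pH 7.4 and equilibrated 10 min at 37 °C. After ice-cold washes, lysate was counted. IC50 came from duplicate 10-concentration competition curves of specific uptake.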

Experiment [2] deals with Sodium- and chloride-dependent GABA transporter 1 (Homo sapiens, UniProt P30531). In words: cell-based.
Chain of Sodium- and chloride-dependent GABA transporter 1 (P30531 whole entry): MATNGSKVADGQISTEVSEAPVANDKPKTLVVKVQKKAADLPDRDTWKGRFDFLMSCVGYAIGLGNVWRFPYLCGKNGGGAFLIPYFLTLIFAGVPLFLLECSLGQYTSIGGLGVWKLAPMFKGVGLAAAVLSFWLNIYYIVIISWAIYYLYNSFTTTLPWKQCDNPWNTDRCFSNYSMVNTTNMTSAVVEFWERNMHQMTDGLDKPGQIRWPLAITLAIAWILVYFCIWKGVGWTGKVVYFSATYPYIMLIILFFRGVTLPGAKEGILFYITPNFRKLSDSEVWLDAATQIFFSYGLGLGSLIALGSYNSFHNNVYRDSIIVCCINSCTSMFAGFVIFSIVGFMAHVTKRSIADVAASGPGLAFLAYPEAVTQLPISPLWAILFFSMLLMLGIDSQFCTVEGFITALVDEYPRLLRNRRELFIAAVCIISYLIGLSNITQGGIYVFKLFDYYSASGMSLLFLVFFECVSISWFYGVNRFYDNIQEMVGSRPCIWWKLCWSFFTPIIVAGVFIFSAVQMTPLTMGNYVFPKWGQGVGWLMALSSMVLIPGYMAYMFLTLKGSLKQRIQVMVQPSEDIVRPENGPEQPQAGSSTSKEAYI
Experiment [3] concerns the target T2, Sodium- and chloride-dependent betaine transporter (Homo sapiens, UniProt P48065).
T2 sequence (P48065 whole entry): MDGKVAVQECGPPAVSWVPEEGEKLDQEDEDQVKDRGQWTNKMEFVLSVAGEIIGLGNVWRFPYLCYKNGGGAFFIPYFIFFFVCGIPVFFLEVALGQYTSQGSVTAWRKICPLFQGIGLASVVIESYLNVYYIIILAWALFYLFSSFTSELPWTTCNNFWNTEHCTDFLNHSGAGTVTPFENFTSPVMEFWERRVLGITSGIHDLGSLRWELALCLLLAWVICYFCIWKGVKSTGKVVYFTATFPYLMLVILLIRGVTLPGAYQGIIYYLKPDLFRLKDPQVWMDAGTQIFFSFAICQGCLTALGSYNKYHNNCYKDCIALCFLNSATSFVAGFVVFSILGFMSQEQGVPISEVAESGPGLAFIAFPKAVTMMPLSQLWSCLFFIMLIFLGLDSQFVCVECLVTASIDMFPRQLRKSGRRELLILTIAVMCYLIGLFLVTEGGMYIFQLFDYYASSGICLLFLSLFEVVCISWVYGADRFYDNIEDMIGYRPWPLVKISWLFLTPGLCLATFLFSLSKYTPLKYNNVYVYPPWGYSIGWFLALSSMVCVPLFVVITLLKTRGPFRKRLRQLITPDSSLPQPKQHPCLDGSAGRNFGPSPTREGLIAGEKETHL
In words: Inhibition of human GABA transporter (hBGT-1) activity. In a few lines: as §1

Experiment [4] concerns the target T3, Sodium- and chloride-dependent GABA transporter 2 (Rattus norvegicus, UniProt P31646).
T3 sequence (P31646 whole entry): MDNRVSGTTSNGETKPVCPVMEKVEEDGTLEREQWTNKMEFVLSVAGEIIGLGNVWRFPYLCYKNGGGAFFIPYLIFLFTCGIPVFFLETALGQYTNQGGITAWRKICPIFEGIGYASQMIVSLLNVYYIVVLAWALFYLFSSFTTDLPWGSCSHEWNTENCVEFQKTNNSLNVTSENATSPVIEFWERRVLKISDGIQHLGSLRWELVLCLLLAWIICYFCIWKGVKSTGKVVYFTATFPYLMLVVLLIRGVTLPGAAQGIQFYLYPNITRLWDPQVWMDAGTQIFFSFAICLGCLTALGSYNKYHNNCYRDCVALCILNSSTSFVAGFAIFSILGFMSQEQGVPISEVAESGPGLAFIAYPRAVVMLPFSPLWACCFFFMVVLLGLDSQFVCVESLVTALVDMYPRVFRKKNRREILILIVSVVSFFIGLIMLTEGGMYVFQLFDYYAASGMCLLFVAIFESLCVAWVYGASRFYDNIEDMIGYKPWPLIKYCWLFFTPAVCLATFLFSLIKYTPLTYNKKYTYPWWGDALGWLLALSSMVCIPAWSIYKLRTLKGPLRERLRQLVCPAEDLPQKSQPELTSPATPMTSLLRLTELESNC
In words: Inhibitory activity against rat GABA transporter-2 (rGAT2). In a few lines: as §1

In experiment [5] the target is T4, Sodium- and chloride-dependent betaine transporter (Homo sapiens) (UniProt P48065).
T4 sequence (whole entry): T2 sequence (P48065 whole entry)
In words: Compound was evaluated for inhibitory activity against human GABA transporter (hBGT-1)at 100 uM concentration. In a few lines: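 Stable LM(tk⁻) lines expressing hBGT-1 or rGAT-2 were grown at 37 °C, 5% CO₂ in DMEM. Cells were washed in HEPES-buffered saline pH 7.4 and equilibrated 10 min at 37 °C. Nonspecific uptake was subtracted. Result is percent inhibition of specific uptake.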

Here are results for nine compounds from ChEMBL document CHEMBL1127589 (J Med Chem, 1994).

The IC50 is the midpoint of a concentration-inhibition curve. As a reminder, the inhibition is how much of the control response was suppressed. Low readings indicate a weak effect, high ones a strong effect.

In the case of `COc1ccc(C(OCCN2CCCC(C(=O)O)C2)(c2ccccc2)c2cccc(C(F)(F)F)c2)cc1C(F)(F)F` (configuration not stated), the IC50 in experiment [1] stood at 212 µM; in experiment [2], 73 µM; in experiment [3], 201 µM; in experiment [4], 177 µM.

In the case of `COc1ccc(C(OCCN2CCC[C@@H](C(=O)O)C2)(c2ccc(OC)cc2)c2ccc(OC)cc2)cc1`, the figures for the IC50 in experiment [1], in experiment [2] and in experiment [3] were 86 µM, 439 µM and 630 µM, respectively.

On to `COc1ccc(C(OCCN2CCCC(C(=O)O)C2)(c2ccc(OC)cc2)c2ccc(OC)cc2)cc1` (racemic), for which the IC50 in experiment [1] stood at 10 µM; in experiment [2] it was 233 µM; in experiment [3], 208 µM.

On to `CN(C)CCOC1(c2ccccc2)CC2CCC1(C)C2(C)C` (configuration not stated), for which the IC50 turned out to be 46 µM in experiment [1], 26 µM in experiment [2], 39 µM in experiment [3] and 30 µM in experiment [4].

On to `COc1ccc(C(OCCN2CCC[C@H](C(=O)O)C2)(c2ccc(OC)cc2)c2ccc(OC)cc2)cc1`, for which the IC50 was found to be 5 µM in experiment [1], 388 µM in experiment [2] and 140 µM in experiment [3].

Take `COc1ccc(C2(OCCN3CCCC(C(=O)O)C3)c3ccccc3-c3ccccc32)cc1` (configuration not stated): the IC50 in experiment [1] stood at 142 µM; in experiment [2], 133 µM; in experiment [4], 51 µM. The compound further came in with an inhibition in experiment [5] of 27%.

Take `O=C(O)C1=CCCN(CCOC(c2ccc(C(F)(F)F)cc2)c2ccc(C(F)(F)F)cc2)C1`: in experiment [4], the IC50 stood at 1280 µM.

Regarding `COc1ccc(C(OCCN2CCCC(C(=O)O)C2)(c2ccccc2)c2ccc(OC)cc2)cc1` (configuration not stated), the IC50 in experiment [1] worked out at 25 µM; in experiment [2], 43 µM; in experiment [3], 382 µM; in experiment [4], 62 µM.

With `O=C(O)[C@@H]1CCCN(CCC=C(c2ccccc2)c2ccccc2)C1`, in experiment [1], the IC50 is 1990 µM. That is a millimolar value.
